Laboratory results reported in ChEMBL document CHEMBL2384977, “Synthesis and biological evaluation of novel styryl benzimidazole derivatives as probes for imaging of neurofibrillary tangles in Alzheimer's disease” (Bioorg Med Chem, 2013).

Experiments:
[1] = target: Amyloid-beta precursor protein (Homo sapiens, UniProt P05067); assay: Binding affinity to amyloid beta (1 to 42) (unknown origin) aggregates assessed as apparent dissociation constant after 30 mins by fluorescence spectroscopic analysis; settings: read-out: Kd(app)
In short: (§1)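 Tau: human 441-aa tau expressed in E. coli, aggregated at 1 mg/mL in MES buffer pH 6.8 with 0.1 mg/mL heparin, 37 °C for 3 days with shaking. Abeta1-42 aggregated at 0.25 mg/mL in PBS pH 7.4, 37 °C for 42 h with shaking. Aggregates at final 10 µg/mL were incubated with ligand (final 0.02–10 µM) for 30 min at room temperature. Apparent Kd was taken from fluorescence saturation curves at ex 440 nm, em 510 nm (tau) or em 480 nm (Abeta). Mean ± SEM of six independent experiments.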

[2] = target: Microtubule-associated protein tau (Homo sapiens, UniProt P10636); assay: Binding affinity to recombinant human tau (441 amino acid residues) aggregates expressed in Escherichia coli assessed as apparent dissociation constant after 30 mins by fluorescence spectroscopic analysis; settings: read-out: Kd(app); in short: as §1
Homo sapiens = species on record: Homo sapiens; assay: Selectivity ratio of Kd(app) for amyloid beta (1 to 42) (unknown origin) aggregates to Kd(app) for recombinant human tau (441 amino acid residues) aggregates
In short: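 Human 441-aa tau, expressed in E. coli, was aggregated at 1 mg/mL (MES pH 6.8, 0.1 mg/mL heparin, 37 °C, 3 days, shaking). Aβ1–42 was aggregated at 0.25 mg/mL (PBS pH 7.4, 37 °C, 42 h). Aggregates were incubated 30 min at room temperature with ligand, and fluorescence read at ex 440 nm, em 510 nm (tau) or 480 nm (Aβ). Apparent Kd came from saturation curves over six independent experiments, and the ratio is Kd(Aβ)/Kd(tau).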

Brain [3] = assay: Biodistribution in ddY mouse brain at 13.2 to 20.6 kBq, iv measured at 10 mins by gamma counting analysis; assay type: ADME, organism-based; settings: in vivo
In short: (§2)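 Male ddY mice, 5 weeks old, received the 125I-labelled tracer (13.2–20.6 kBq) intravenously in the tail vein, in 100 µL saline containing ethanol. Animals were sacrificed at 2, 10, 30 and 60 min. Tissue radioactivity is expressed as %ID/g, mean (SD) of 5 animals.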

Spleen [4] = assay: Biodistribution in ddY mouse spleen at 13.2 to 20.6 kBq, iv measured at 60 mins by gamma counting analysis; assay type: ADME, organism-based; settings: in vivo, 1 h; in short: as §2
Stomach [5] = assay: Biodistribution in ddY mouse stomach at 13.2 to 20.6 kBq, iv measured per organ at 2 mins by gamma counting analysis; assay type: ADME, organism-based; settings: in vivo
In short: (§3)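 Male ddY mice, 5 weeks old, were injected in the tail vein with the 125I tracer (13.2–20.6 kBq) in 100 µL saline containing ethanol. Sacrifice at 2, 10, 30 and 60 min. Stomach radioactivity is expressed as %ID per whole organ, mean (SD) of 5 animals.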

Blood [6] = assay: Biodistribution in ddY mouse blood at 13.2 to 20.6 kBq, iv measured at 60 mins by gamma counting analysis; assay type: ADME, organism-based; settings: in vivo, 1 h; in short: as §2
Liver [7] = assay: Biodistribution in ddY mouse liver at 13.2 to 20.6 kBq, iv measured at 60 mins by gamma counting analysis; assay type: ADME, organism-based; settings: in vivo, 1 h; in short: as §2
Stomach [8] = assay: Biodistribution in ddY mouse stomach at 13.2 to 20.6 kBq, iv measured per organ at 30 mins by gamma counting analysis; assay type: ADME, organism-based; settings: in vivo, 0.5 h; in short: as §3
Liver [9] = assay: Biodistribution in ddY mouse liver at 13.2 to 20.6 kBq, iv measured at 2 mins by gamma counting analysis; assay type: ADME, organism-based; settings: in vivo; in short: as §2
Brain [10] = assay: Biodistribution in ddY mouse brain at 13.2 to 20.6 kBq, iv measured at 2 mins by gamma counting analysis; assay type: ADME, organism-based; settings: in vivo; in short: as §2
Brain [11] = assay: Ratio of drug level in ddY mouse brain at 13.2 to 20.6 kBq, iv measured at 2 mins to drug level in ddY mouse brain at 13.2 to 20.6 kBq, iv measured at 60 mins; assay type: ADME, organism-based; settings: in vivo
In short: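 Tail-vein injection of the 125I tracer (13.2–20.6 kBq, saline with ethanol) into male 5-week-old ddY mice. The ratio is brain uptake (%ID/g) at 2 min divided by brain uptake at 60 min, from groups of 5 animals.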

Spleen [12] = assay: Biodistribution in ddY mouse spleen at 13.2 to 20.6 kBq, iv measured at 30 mins by gamma counting analysis; assay type: ADME, organism-based; settings: in vivo, 0.5 h; in short: as §2
Brain [13] = assay: Biodistribution in ddY mouse brain at 13.2 to 20.6 kBq, iv measured at 30 mins by gamma counting analysis; assay type: ADME, organism-based; settings: in vivo, 0.5 h; in short: as §2
Kidney [14] = assay: Biodistribution in ddY mouse kidney at 13.2 to 20.6 kBq, iv measured at 60 mins by gamma counting analysis; assay type: ADME, organism-based; settings: in vivo, 1 h; in short: as §2
Blood [15] = assay: Biodistribution in ddY mouse blood at 13.2 to 20.6 kBq, iv measured at 2 mins by gamma counting analysis; assay type: ADME, organism-based; settings: in vivo; in short: as §2
Lung [16] = assay: Biodistribution in ddY mouse lung at 13.2 to 20.6 kBq, iv measured at 2 mins by gamma counting analysis; assay type: ADME, organism-based; settings: in vivo; in short: as §2
Heart [17] = assay: Biodistribution in ddY mouse heart at 13.2 to 20.6 kBq, iv measured at 10 mins by gamma counting analysis; assay type: ADME, organism-based; settings: in vivo; in short: as §2
Blood [18] = assay: Biodistribution in ddY mouse blood at 13.2 to 20.6 kBq, iv measured at 10 mins by gamma counting analysis; assay type: ADME, organism-based; settings: in vivo; in short: as §2
Stomach [19] = assay: Biodistribution in ddY mouse stomach at 13.2 to 20.6 kBq, iv measured per organ at 60 mins by gamma counting analysis; assay type: ADME, organism-based; settings: in vivo, 1 h; in short: as §3
Intestine [20] = assay: Biodistribution in ddY mouse intestine at 13.2 to 20.6 kBq, iv measured at 10 mins by gamma counting analysis; assay type: ADME, organism-based; settings: in vivo; in short: as §2
Pancreas [21] = assay: Biodistribution in ddY mouse pancreas at 13.2 to 20.6 kBq, iv measured at 10 mins by gamma counting analysis; assay type: ADME, organism-based; settings: in vivo; in short: as §2
Heart [22] = assay: Biodistribution in ddY mouse heart at 13.2 to 20.6 kBq, iv measured at 2 mins by gamma counting analysis; assay type: ADME, organism-based; settings: in vivo; in short: as §2
Intestine [23] = assay: Biodistribution in ddY mouse intestine at 13.2 to 20.6 kBq, iv measured at 60 mins by gamma counting analysis; assay type: ADME, organism-based; settings: in vivo, 1 h; in short: as §2
Intestine [24] = assay: Biodistribution in ddY mouse intestine at 13.2 to 20.6 kBq, iv measured at 30 mins by gamma counting analysis; assay type: ADME, organism-based; settings: in vivo, 0.5 h; in short: as §2
Lung [25] = assay: Biodistribution in ddY mouse lung at 13.2 to 20.6 kBq, iv measured at 10 mins by gamma counting analysis; assay type: ADME, organism-based; settings: in vivo; in short: as §2
Heart [26] = assay: Biodistribution in ddY mouse heart at 13.2 to 20.6 kBq, iv measured at 60 mins by gamma counting analysis; assay type: ADME, organism-based; settings: in vivo, 1 h; in short: as §2
Heart [27] = assay: Biodistribution in ddY mouse heart at 13.2 to 20.6 kBq, iv measured at 30 mins by gamma counting analysis; assay type: ADME, organism-based; settings: in vivo, 0.5 h; in short: as §2
Intestine [28] = assay: Biodistribution in ddY mouse intestine at 13.2 to 20.6 kBq, iv measured at 2 mins by gamma counting analysis; assay type: ADME, organism-based; settings: in vivo; in short: as §2
Blood [29] = assay: Biodistribution in ddY mouse blood at 13.2 to 20.6 kBq, iv measured at 30 mins by gamma counting analysis; assay type: ADME, organism-based; settings: in vivo, 0.5 h; in short: as §2
[30] = 1-Octanol-PBS buffer partition coefficient, log P of the compound at 0.37 MBq after 2 mins by gamma counting analysis; assay type: physicochemical
Spleen [31] = assay: Biodistribution in ddY mouse spleen at 13.2 to 20.6 kBq, iv measured at 10 mins by gamma counting analysis; assay type: ADME, organism-based; settings: in vivo; in short: as §2
Liver [32] = assay: Biodistribution in ddY mouse liver at 13.2 to 20.6 kBq, iv measured at 10 mins by gamma counting analysis; assay type: ADME, organism-based; settings: in vivo; in short: as §2
Brain [33] = assay: Biodistribution in ddY mouse brain at 13.2 to 20.6 kBq, iv measured at 60 mins by gamma counting analysis; assay type: ADME, organism-based; settings: in vivo, 1 h; in short: as §2
Kidney [34] = assay: Biodistribution in ddY mouse kidney at 13.2 to 20.6 kBq, iv measured at 10 mins by gamma counting analysis; assay type: ADME, organism-based; settings: in vivo; in short: as §2
Pancreas [35] = assay: Biodistribution in ddY mouse pancreas at 13.2 to 20.6 kBq, iv measured at 30 mins by gamma counting analysis; assay type: ADME, organism-based; settings: in vivo, 0.5 h; in short: as §2
Lung [36] = assay: Biodistribution in ddY mouse lung at 13.2 to 20.6 kBq, iv measured at 60 mins by gamma counting analysis; assay type: ADME, organism-based; settings: in vivo, 1 h; in short: as §2
Pancreas [37] = assay: Biodistribution in ddY mouse pancreas at 13.2 to 20.6 kBq, iv measured at 2 mins by gamma counting analysis; assay type: ADME, organism-based; settings: in vivo; in short: as §2
Kidney [38] = assay: Biodistribution in ddY mouse kidney at 13.2 to 20.6 kBq, iv measured at 2 mins by gamma counting analysis; assay type: ADME, organism-based; settings: in vivo; in short: as §2
Pancreas [39] = assay: Biodistribution in ddY mouse pancreas at 13.2 to 20.6 kBq, iv measured at 60 mins by gamma counting analysis; assay type: ADME, organism-based; settings: in vivo, 1 h; in short: as §2
Lung [40] = assay: Biodistribution in ddY mouse lung at 13.2 to 20.6 kBq, iv measured at 30 mins by gamma counting analysis; assay type: ADME, organism-based; settings: in vivo, 0.5 h; in short: as §2
Kidney [41] = assay: Biodistribution in ddY mouse kidney at 13.2 to 20.6 kBq, iv measured at 30 mins by gamma counting analysis; assay type: ADME, organism-based; settings: in vivo, 0.5 h; in short: as §2
Spleen [42] = assay: Biodistribution in ddY mouse spleen at 13.2 to 20.6 kBq, iv measured at 2 mins by gamma counting analysis; assay type: ADME, organism-based; settings: in vivo; in short: as §2
Stomach [43] = assay: Biodistribution in ddY mouse stomach at 13.2 to 20.6 kBq, iv measured per organ at 10 mins by gamma counting analysis; assay type: ADME, organism-based; settings: in vivo; in short: as §3
Liver [44] = assay: Biodistribution in ddY mouse liver at 13.2 to 20.6 kBq, iv measured at 30 mins by gamma counting analysis; assay type: ADME, organism-based; settings: in vivo, 0.5 h; in short: as §2

Sequence of Microtubule-associated protein tau (P10636 whole entry): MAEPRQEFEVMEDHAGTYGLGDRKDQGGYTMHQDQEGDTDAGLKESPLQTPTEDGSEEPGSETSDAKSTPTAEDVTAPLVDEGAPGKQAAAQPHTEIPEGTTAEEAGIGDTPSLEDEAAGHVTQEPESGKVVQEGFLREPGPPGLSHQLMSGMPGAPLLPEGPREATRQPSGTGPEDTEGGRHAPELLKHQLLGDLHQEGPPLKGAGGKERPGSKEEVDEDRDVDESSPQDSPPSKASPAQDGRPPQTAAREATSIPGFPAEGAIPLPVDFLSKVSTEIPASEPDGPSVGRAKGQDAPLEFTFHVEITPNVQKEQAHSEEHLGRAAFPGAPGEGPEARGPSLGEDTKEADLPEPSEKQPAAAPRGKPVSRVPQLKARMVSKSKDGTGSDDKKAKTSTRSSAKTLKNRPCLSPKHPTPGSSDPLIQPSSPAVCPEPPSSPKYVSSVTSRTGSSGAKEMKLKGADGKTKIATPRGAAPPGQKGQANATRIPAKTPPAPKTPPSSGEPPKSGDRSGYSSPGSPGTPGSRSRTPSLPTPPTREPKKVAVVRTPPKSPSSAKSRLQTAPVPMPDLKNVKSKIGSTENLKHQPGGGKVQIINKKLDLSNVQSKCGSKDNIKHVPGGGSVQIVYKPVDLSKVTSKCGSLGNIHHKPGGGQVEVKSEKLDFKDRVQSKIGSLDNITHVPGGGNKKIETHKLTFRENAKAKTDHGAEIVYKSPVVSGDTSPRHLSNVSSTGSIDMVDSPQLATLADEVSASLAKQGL
Sequence of Amyloid-beta precursor protein (P05067 whole entry): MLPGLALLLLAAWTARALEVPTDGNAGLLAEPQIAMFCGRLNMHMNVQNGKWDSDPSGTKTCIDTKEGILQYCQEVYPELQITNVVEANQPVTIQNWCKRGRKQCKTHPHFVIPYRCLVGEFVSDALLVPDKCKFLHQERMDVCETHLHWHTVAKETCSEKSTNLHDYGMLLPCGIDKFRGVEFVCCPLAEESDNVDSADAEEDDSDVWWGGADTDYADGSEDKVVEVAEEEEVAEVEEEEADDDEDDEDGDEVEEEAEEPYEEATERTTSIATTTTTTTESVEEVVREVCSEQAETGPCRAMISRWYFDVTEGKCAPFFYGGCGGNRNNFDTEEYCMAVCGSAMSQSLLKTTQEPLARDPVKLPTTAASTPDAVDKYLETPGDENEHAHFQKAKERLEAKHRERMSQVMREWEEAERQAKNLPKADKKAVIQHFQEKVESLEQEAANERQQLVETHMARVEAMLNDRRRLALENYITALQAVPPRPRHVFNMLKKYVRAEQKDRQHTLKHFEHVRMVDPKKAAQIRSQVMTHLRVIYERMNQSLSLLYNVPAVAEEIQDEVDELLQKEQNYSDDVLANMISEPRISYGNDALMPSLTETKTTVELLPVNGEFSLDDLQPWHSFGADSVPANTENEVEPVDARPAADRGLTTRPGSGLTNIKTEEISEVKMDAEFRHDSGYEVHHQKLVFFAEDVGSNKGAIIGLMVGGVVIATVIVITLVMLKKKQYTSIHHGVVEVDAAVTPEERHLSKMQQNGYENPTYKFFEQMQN

Compound: CNc1ccc(/C=C/c2nc3ccc(I)cc3[nH]2)cc1
- Kd [1]: 420 nM
- Kd [2]: 450 nM
- Selectivity ratio (Homo sapiens): 0.93

Compound: CNc1ccc(/C=C/c2nc3ccc([125I])cc3[nH]2)cc1
- Drug uptake (Brain [3]): 1.42 % ID/g
- Drug uptake (Spleen [4]): 1.74 % ID/g
- Drug uptake (Stomach [5]): 2.31 %ID
- Drug uptake (Blood [6]): 1.37 % ID/g
- Drug uptake (Liver [7]): 11 % ID/g
- Drug uptake (Stomach [8]): 4.65 %ID
- Drug uptake (Liver [9]): 19.9 % ID/g
- Drug uptake (Brain [10]): 4.11 % ID/g
- Ratio (Brain [11]): 29.4
- Drug uptake (Spleen [12]): 3.13 % ID/g
- Drug uptake (Brain [13]): 0.36 % ID/g
- Drug uptake (Kidney [14]): 2.02 % ID/g
- Drug uptake (Blood [15]): 3.65 % ID/g
- Drug uptake (Lung [16]): 7.13 % ID/g
- Drug uptake (Heart [17]): 2.8 % ID/g
- Drug uptake (Blood [18]): 2.76 % ID/g
- Drug uptake (Stomach [19]): 2.97 %ID
- Drug uptake (Intestine [20]): 11.5 % ID/g
- Drug uptake (Pancreas [21]): 2.58 % ID/g
- Drug uptake (Heart [22]): 6.68 % ID/g
- Drug uptake (Intestine [23]): 30 % ID/g
- Drug uptake (Intestine [24]): 28.4 % ID/g
- Drug uptake (Lung [25]): 3.55 % ID/g
- Drug uptake (Heart [26]): 0.74 % ID/g
- Drug uptake (Heart [27]): 1.28 % ID/g
- Drug uptake (Intestine [28]): 4.96 % ID/g
- Drug uptake (Blood [29]): 2.19 % ID/g
- logP at 2 min [30]: 2
- Drug uptake (Spleen [31]): 4.9 % ID/g
- Drug uptake (Liver [32]): 23.2 % ID/g
- Drug uptake (Brain [33]): 0.14 % ID/g
- Drug uptake (Kidney [34]): 5.85 % ID/g
- Drug uptake (Pancreas [35]): 0.92 % ID/g
- Drug uptake (Lung [36]): 1.32 % ID/g
- Drug uptake (Pancreas [37]): 6.8 % ID/g
- Drug uptake (Kidney [38]): 11.2 % ID/g
- Drug uptake (Pancreas [39]): 0.51 % ID/g
- Drug uptake (Lung [40]): 1.93 % ID/g
- Drug uptake (Kidney [41]): 3.07 % ID/g
- Drug uptake (Spleen [42]): 5.19 % ID/g
- Drug uptake (Stomach [43]): 4.88 %ID
- Drug uptake (Liver [44]): 16 % ID/g
